Test: Toxicity liver stage against HepG2, at 10uM
Assay type: cell-based
Design: test concentration 10 uM, cell line HepG2-A16-CD81EGFP
Settings: human, HepG2-A16-CD81EGFP cells; read-out: INHIBITION
Procedure, shortened: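 Uninfected HepG2-A16-CD81EGFP cells, 3 × 10^3 per well, 1536-well, plated on prespotted compound at 10 μM final, parasite-free screening media added to match infected plates; puromycin 10 μM positive, DMSO 0.5% negative; run in parallel with 48 h PbLuc assay at 37 °C, 5% CO2; viability by CellTiter-Glo luminescence, normalized to controls.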

Row | Compound | cytotoxicity at 10 µM
1 | Cn1cc(CN2CCOC[C@H]2c2nc(C(C)(C)C)co2)c2ccccc21 | 1.21%
2 | O=C(CSC1=NS(=O)(=O)c2cc(F)ccc2N1)c1ccccc1 | -10.7%
3 | Oc1ccccc1CN1CCCCCC1c1cccs1 (configuration not stated) | -3.2%
4 | Nc1c(N2CCCCC2)ncnc1N1CCOCC1 | 3.66%
5 | COCCNC(=O)Cn1cc(OCc2ccccc2F)c(=O)cc1CO | -173%
6 | CCc1nnc2ccc(N3CCN(S(=O)(=O)c4ccc(C)s4)CC3)nn12 | 1.5%
7 | Cc1ccc(-n2nnc(C(=O)NCC3CCCCC3)n2)cc1 | -3.5%
8 | Cc1nc(C)c(C(=O)Nc2cc(N3CCC(C)CC3)ncn2)s1 | -8.11%
9 | CN(C)C(=O)NCc1ncn2c1CN(S(C)(=O)=O)CCC2 | 11%
10 | O=C(c1nc2c(s1)CCCN2CC1CC1)N1CCCC1 | 15.2%
11 | CN1CCc2c(C#N)c(NCc3ccncc3)n3cnnc3c2C1 | 10.8%
12 | Cc1cs/c(=N\C(=O)Cn2nc(N3CCSCC3)ccc2=O)[nH]1 | 2.33%
13 | Cc1nc(N2CCOCC2)nc2c1CN(C(=O)Cc1ccccn1)CC2 | -7.61%
14 | CCn1cc(CN(C)S(=O)(=O)c2ccc(C)c(C)c2)cn1 | 9.65%
15 | Cc1cccc2c1cnn2CCC(=O)NCC(=O)N(C)C | 7.03%
16 | CN1CCCCC12Cc1ccccc1CN(C(=O)c1ccccc1)C2 (configuration not stated) | 7.44%
17 | CC1CS(=O)(=O)CCN1CCCc1ccc(C(F)(F)F)cc1 (configuration not stated) | 0.715%
18 | CCCC(C)CS(=O)(=O)NCCc1csc(N2CCCC2)n1 (configuration not stated) | 7.47%
19 | CCN1CCCCC1C(=O)N1CCC(OC2CCCC2)CC1 (configuration not stated) | -20.6%
20 | Cc1nnc(CSc2n[nH]c(-c3ccccn3)n2)o1 | 5.81%
21 | O=C(c1ccoc1)N1CCC(NCc2cccnc2)CC1 | 8.21%

Row | Compound | cytotoxicity at 10 µM
22 | CCC(C)NC(=O)CN1CCC2(CC1)OCCO2 (configuration not stated) | -4.92%
23 | CN(C)CCN(Cc1ccc(Cl)cc1)C(=O)c1ccncc1 | 7.99%
24 | COc1cc(NC(=O)c2ccc(Cl)cc2F)c(C(=O)N(C)C)cc1OC | -18.9%
25 | CC(CN1CCCC1=O)NC(=O)c1cc(-c2cccc(Cl)c2)no1 (configuration not stated) | 5.75%
26 | COC(=O)c1ccc(S(=O)(=O)N(C)CC(N)=O)c(Cl)c1 | -1.65%
27 | CC(C)(C)c1nc(CN(CCC2CCCCC2)CC(N)=O)no1 | -3.08%
28 | Cc1nc(C2CCCCC2)sc1C(=O)O | 15%
29 | CC1CCC(O)(CN2CCN(CCNC(=O)C3CCC3)CC2)CC1 (configuration not stated) | -0.118%
30 | Cc1cc(C)n(C2CN(c3ncnc4[nH]ccc34)C2)n1 | 6.59%
31 | O=C(C1CCCN1S(=O)(=O)C1CCCC1)N1CCSCC1 (configuration not stated) | 4.71%
32 | Cc1nccn1-c1ccc(CNC(=O)c2ccc[nH]2)cn1 | -14.2%
33 | CC(C)NC(=O)CCCn1cnc2ccccc2c1=O | 15.2%
34 | COc1cccc(C2CN(CCc3ccncc3)CCO2)c1 (configuration not stated) | -10.1%
35 | Cc1ccccc1NS(=O)(=O)c1ccc(C(=O)O)cc1F | 7.94%
36 | COc1cc(N2CCC3(CC2)OCC(=O)NC3C)ncn1 (configuration not stated) | 1.95%
37 | CCOC1COC2(CCN(c3ncc(C)cn3)CC2)C1 (configuration not stated) | 7.21%
38 | COc1cccc(CNC(=O)c2nc3c(s2)CCN(C(C)=O)CC3)c1 | -77.4%
39 | O=C(c1ccncc1)N1C[C@@H](OCc2cccnc2)[C@H]2OCCC[C@H]21 | 0.866%
40 | Cn1cnc(-c2cc(C(=O)N3CCOCC3)c3ccccn23)c1 | 4.79%
41 | C[C@@H]1CN(C2Cc3ccccc3C2)CC[C@@]1(O)C1CCOCC1 | -4.04%
42 | O=C1CCC2(CCOC2)CN1Cc1nncn1CCc1ccccc1 (configuration not stated) | -0.506%

Row | Compound | cytotoxicity at 10 µM
43 | Cc1ccc(-c2ccnc(NC(C)c3n[nH]c(=O)[nH]3)n2)c(C)n1 (configuration not stated) | 1.33%
44 | Cc1nc2c(c(NC3CC3)n1)CCN(C(=O)CCc1cccnc1)CC2 | -9.1%
45 | O=C(NCC(F)F)c1ccc(S(=O)(=O)NCCc2c[nH]cn2)cc1 | -1.99%
46 | C[C@H](NC(=O)c1cccc(CCC(C)(C)O)c1)C(N)=O | -0.511%
47 | CNC(=O)[C@@H]1C[C@@H](NC(=O)CCCc2cccs2)CN1C1CCOCC1 | -0.828%
48 | Cc1ccccc1N1CCN(C(=O)c2cscn2)C(C)C1 (configuration not stated) | 0.403%
49 | COc1ncccc1C1CC(=O)Nc2cc(NS(C)(=O)=O)ccc21 (configuration not stated) | -8.1%
50 | O=c1[nH]c(-c2ccc(Cl)cc2)nc2c1CCNC2 | 4.42%
51 | O=C(COc1cccc(F)c1)N1C[C@H](CO)C[C@H](CN2CCCC2)C1 | 1.76%
52 | Cc1cc(C(F)(F)F)cc(N2CCC3(CCC(=O)N(CCO)C3)CC2)n1 | 8.09%
53 | CC(C)[C@]1(O)CN(C(=O)COCC(N)=O)C[C@H]1C | 7.37%
54 | Cn1ccc2c(-c3nccc(N)n3)ccnc21 | -16%
55 | CC1CN(Cc2nc(Cc3ccccc3F)no2)CCN1C (configuration not stated) | -7.44%
56 | NC(=O)c1ccc(C2CCCN2C(=O)CCc2nc3ccccc3s2)s1 (configuration not stated) | -8.8%
57 | CCC(=O)NC(C)c1ccccc1C (configuration not stated) | 0.245%
58 | Cc1cc(C)c2nc(CN3CCOC(CCO)C3)cc(O)c2c1 (configuration not stated) | -9.26%
59 | CCN(c1ccc(C(=O)N2CCCC(C)C2)cc1)S(=O)(=O)CC (configuration not stated) | -8.6%
60 | CCc1nc(CN2CCN(C(=O)c3csnn3)CC2)cs1 | -9.04%
61 | CCCN(C)S(=O)(=O)N1CCCC1c1ccco1 (configuration not stated) | -8.72%
62 | CCOc1ccc(C(=O)N2CCCC(n3nc(C)nc3C)C2)cc1 (configuration not stated) | -4.34%
63 | COc1cc(C(=O)Nc2cn[nH]c2)ccc1C | -7.33%

Row | Compound | cytotoxicity at 10 µM
64 | CC(OCC1CC1)C(=O)N1CCCN(c2ncccc2C#N)CC1 (configuration not stated) | -11.6%
65 | CN(CCC#N)C(=O)CN1CCCC1c1ccsc1 (configuration not stated) | -5.26%
66 | NC(=O)CN1CCCN(C(=O)Cc2ccc3c(c2)OCO3)CC1 | 2.96%
67 | CC(C)c1nc(C2CCCN2CC(=O)Nc2nncs2)no1 (configuration not stated) | -3.13%
68 | CCc1n[nH]c(C2CN(C(=O)c3ncoc3C(C)C)CCO2)n1 (configuration not stated) | -9.8%
69 | Cc1nc(CN2CCC(N(C)Cc3noc(C4CC4)n3)C2)oc1C (configuration not stated) | -11.1%
70 | CN(C)c1ccnc(C2CCCN2)n1 (configuration not stated) | 1.76%
71 | CC1(C)CC(N(Cc2ccccc2)Cc2ncc[nH]2)CC(C)(C)N1 | 0.385%
72 | O=C(NC1CC1)[C@H]1CC[C@@H]2[C@@H](CCN2CCOCc2ccccc2)O1 | -115%
73 | COCC(=O)N1CCC2(CCN(Cc3ccc(C)cc3)CC2)CC1 | 6.68%
74 | Cc1nnc(N2CCCC3(CN(Cc4ccncc4)CCO3)C2)o1 (configuration not stated) | -13.5%
75 | COCCN1C(=O)CC[C@@H]2[C@@H]1CCN2Cc1c(C)noc1C | 6.57%
76 | CNC(=O)[C@H]1C[C@H]2OCC[C@H]2N(CC2CCOCC2)C1 | 6.46%
77 | COc1cc(N2CCC3(CCCN(C(=O)c4cnccn4)C3)C2)ncn1 (configuration not stated) | -2.48%
78 | CCOC[C@]12COC[C@H]1CN(Cc1ccc(F)c(F)c1)C2 | -107%
79 | COCCN1CCO[C@@H]2CN(C(=O)Cc3cccc(F)c3)CC[C@@H]2C1 | 5.95%
80 | CN(C)S(=O)(=O)N1CC[C@]2(C[C@@H](Oc3ncccc3F)CO2)C1 | -67%
81 | COc1ccc(C2Nc3ccccc3N=C3CNC(=O)C32)cc1OC (configuration not stated) | 5.56%
82 | CC(C)CCN1C[C@@H]2C[C@H](C(=O)N3CCCC3)[C@H](C1)O2 | 4.82%
